UPR XBP1 act – activators of adaptive XBP1 UPR arm, primary screen, cell-based, CHO-XBP1 luciferase reporter, luminescence, uHTS | IRE1-XBP1 UPR activation; percent of tunicamycin response, DMSO as zero | activation, % at 20 µM | 0.33% of 330,000 active | AID 463104, 2010;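 active means versus positive control, 20 µM dose yields 30% or more activation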
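assay system = CHO-XBP1 luciferase reporter cells | amount = 1000 cells/well | buffer or medium = F12 plus 10% FBS | compound dosing = single point, 20 µM final compound, 1% DMSO | incubation = 16-18 h cell attachment at 37 °C, then 6 h compound exposure | detection = Steady-Glo luminescence read | controls = tunicamycin 10 µg/mL and vehicle-only wells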
UPR CHOP act – activators of apoptotic CHOP UPR arm, primary screen, cell-based, CHO-CHOP luciferase reporter, luminescence, uHTS. activation, % at 10 µM. AID 449763, 2010. 0.34% of 330,000 active. UPR activation; percent of tunicamycin response over DMSO baseline;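 active means at 10 µM dose, activation of 40% or more, normalized to positive control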
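Assay system: CHO cells with stable CHOP pathway luciferase reporter; Buffer or medium: F12 plus 10% serum; Times: 16-18 h cell attachment, then 6 h compound exposure, 37 °C; Signal: luciferase luminescence; Read-out basis: percent activation relative to tunicamycin control; Control set: tunicamycin high control, DMSO low control.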
VLA-4 inh – inhibition in human VLA-4 binding assay, primary screen, VLA-4 allosteric modulator project, MLPCN library, flow cytometry, VLA-4 expressing cells; Integrin alpha-4 (Homo sapiens), P13612; ligand binding flow cytometry; inhibition, % (about 7 µM as worked out from the volumes in the protocol); 0.2% of 330,000 active; AID 2557, 2010; in the data active means inhibition above about 50%
B2AR ag – beta2AR agonists driving receptor internalization, primary screen, cell-based, FAP fluorogen, flow cytometry; Beta-2 adrenergic receptor (Homo sapiens), P07550; Am2.2-beta2AR cells; response, % (concentration not given with the values); 0.43% of 340,000 active; AID 504454, 2011;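 active means response above a set limit, near 3 SD of response in nonfluorescent compounds, cut at about 42% in these data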
Target sequence (P07550 whole entry, looked up): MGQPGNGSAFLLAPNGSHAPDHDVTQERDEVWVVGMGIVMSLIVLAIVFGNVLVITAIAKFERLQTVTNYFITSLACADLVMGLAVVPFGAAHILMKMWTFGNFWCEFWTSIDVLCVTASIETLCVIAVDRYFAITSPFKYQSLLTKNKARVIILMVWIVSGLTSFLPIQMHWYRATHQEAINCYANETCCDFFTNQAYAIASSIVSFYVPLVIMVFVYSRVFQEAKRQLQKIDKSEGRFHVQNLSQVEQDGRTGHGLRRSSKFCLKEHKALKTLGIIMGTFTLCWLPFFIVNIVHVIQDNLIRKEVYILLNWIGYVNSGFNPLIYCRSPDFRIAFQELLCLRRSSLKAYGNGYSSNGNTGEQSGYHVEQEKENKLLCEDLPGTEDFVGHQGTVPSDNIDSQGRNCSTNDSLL
CHOP inhibitor – inhibitors of CHOP promoter induction, primary screen, cell-based, unfolded protein response, luciferase reporter. CHO-K1 CHOP-promoter luciferase, tunicamycin-induced, 15-18 h. inhibition, % at 10 µM. 3.8% of 220,000 active;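 active means compounds that reduced the stress-induced luciferase reporter signal by more than about 70% of percent inhibition, limit read from the data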
Numbers stand for hits; - = inactive; . = no result given. The entries come from a sample that favours hits as a whole.

SMILES	UPR XBP1 act	UPR CHOP act	VLA-4 inh	B2AR ag	CHOP inhibitor
O=C(c1ccccc1)C(CCC(CN1CCOCC1)C(=O)c1ccccc1)CN1CCOCC1 (centres undefined)	-	-	-	-	98
CC(C)c1ccc(/C=N/NC(=O)c2nnn(-c3nonc3N)c2CSC2=NCCS2)cc1	-	-	-	-	74
O=C(Nc1ccccc1Cc1ccccc1)c1ccccc1NS(=O)(=O)c1ccc(Cl)s1	-	-	-	-	71
CCCCc1nc(Cl)c(C#N)c2c1CCCC2	-	-	-	-	88
Cn1cc(CN2CCc3sccc3C2)c(-c2ccccc2F)n1	-	-	-	-	-
Cc1ccccc1C(=O)Nc1ccc(Br)c(C)n1	-	-	-	-	-
Cc1cc(SCC(=O)NC2(C#N)CCCCC2)nc2c(C)cccc12	-	-	-	-	.
Cc1ccc(-c2nc(SCC(N)=O)c(C#N)c3c2CCCC3)cc1	-	-	-	-	83
Cc1cc(OCCn2cc(/C(N)=N/O)c3ccccc32)ccc1Cl	-	-	-	-	-
CCOc1ccc(Nc2ncnc3c2cnn3-c2ccccc2)cc1	-	-	-	-	101
COc1cccc(OCCCn2cc(/C=C3/C(=N)N4C=C(C)SC4=NC3=O)c3ccccc32)c1	-	-	-	-	-
CCC(=O)Nc1ccc(C(=O)OCc2ccc(Cl)c(Cl)c2)cc1	-	-	-	-	89.2
Cc1ccc(C)c(Cn2c(=O)n(CCC(=O)NCc3ccco3)c(=O)c3ccccc32)c1	-	-	-	-	83
Cc1ccc(C(=O)n2c(N)nc3ccccc32)cc1	-	-	-	-	75
CCCCCCn1c(CN2CCC(C)CC2)nc2c1c(=O)n(C)c(=O)n2C	-	-	-	-	76
COc1ccc(/C=N/NC(=O)c2ccc(CSc3nc(C)cc(C)n3)cc2)cc1O	-	-	-	-	-
COC(=O)c1ccc(Oc2nc(N3CCCCC3)nc(N3CCOCC3)n2)cc1	-	-	-	-	71
Cc1ccccc1OCC(=O)N/N=C/c1cc2ccccc2nc1Cl	-	-	-	-	-
O=C(NNC(=O)c1ccc(S(=O)(=O)N2CCCC2)cc1)c1ccc(Br)cc1	-	-	.	-	.
COc1ccc(-c2nc(N)ncc2-c2csc(C)n2)c(O)c1	-	-	-	-	73.2
Cc1ccc2c(c1)sc1nc(=O)n(-c3ccc(Cl)cc3)c(=O)n12	-	-	-	-	80
Cc1nnc(NC(=O)c2nc(S(=O)(=O)Cc3ccccc3C)ncc2Cl)s1	-	-	-	-	.
O=c1c2ccccc2c(-c2ccc(O)cc2)nn1-c1cccc(C(F)(F)F)c1	-	-	.	-	93.7
OCCNCc1cc(Br)ccc1OCc1ccc(Cl)cc1Cl	.	.	.	-	90
Cc1cc(NC(=O)CCN2C(=O)/C(=C\c3ccccc3Cl)SC2=S)no1	-	-	-	-	81
SMILES	UPR XBP1 act	UPR CHOP act	VLA-4 inh	B2AR ag	CHOP inhibitor
O=C(O)c1cc2nc(-c3ccccc3)cc(-c3ccccc3)n2n1	-	-	-	-	-
CCOc1ccc(Oc2nc(N(CC)CC)nc(N3CCOCC3)n2)nn1	-	-	-	-	-
O=C(Cc1ccccc1F)Nc1nc(-c2cccnc2)cs1	-	-	-	-	81
COc1cc(C(=O)NCc2nnc(SCC(=O)NC3CCCCC3)o2)cc(OC)c1OC	-	-	-	-	.
Cc1oc(-c2ccc(Cl)cc2)cc1C(=O)/C(C#N)=C/Nc1ccccc1	-	-	-	-	-
Cc1ccc(-c2nc(CSCC(=O)NCCCN3CCOCC3)c(C)o2)cc1	-	-	-	-	-
O=S(=O)(Nc1cccc(S(=O)(=O)N2CCCC2)c1)c1ccc(Cl)s1	-	-	-	-	.
CC(=O)Nc1sc2c(c1CN1CCN(c3ccc(F)cc3)CC1)CCCC2	-	-	-	-	79
N#CC(C#N)=C1C=CC=CN1/C(=C\c1ccco1)C(=O)c1ccc(Cl)cc1	.	.	-	58.3	110.7
Cc1cc(C(=O)COC(=O)Cc2n[nH]c(=O)c3ccccc23)c(C)n1-c1ccc2c(c1)OCO2	-	-	-	-	85
COc1ccc(-c2cc(C#N)nc(Oc3ccc(Cl)cc3)n2)cc1	-	-	-	-	-
CCOC(=O)c1c(-c2ccccc2)c2cc(OC)ccc2n1CCCN(C)C	-	-	-	-	.
Cc1cccc(C2(c3cccc(C)c3)CC2C(=O)Nc2ccc([N+](=O)[O-])cc2O)c1 (centres undefined)	-	-	-	-	103.3
CCCCCOC(=O)Nc1nnc(CCCCC)s1	-	-	-	-	95
Cc1ccccc1Nc1ncnc2c1cnn2-c1ccccc1	-	-	-	-	73
CCOC(=O)C(C)On1c(-c2ccc(Cl)cc2)nc2ccc([N+](=O)[O-])cc21 (centres undefined)	-	-	-	-	72
COC(=O)[C@H](CCSC)NC(=O)Cn1cnc2c(SC)nc(N)nc21	-	-	-	-	.
CC(C)(C)OC(=O)N[C@@H](Cc1ccccc1)c1nnc(SCC(=O)O)o1	-	-	-	-	-
O=C(CSCc1ccc(Cl)cc1)Nc1ccc(O)cc1C(=O)O	-	-	-	-	.
Cc1cccc(C(=O)NNC(=O)CSc2nnc(C3CC3)n2C)c1	-	-	-	-	.
Cc1cc(C(=O)COC(=O)C2COc3ccccc3O2)c(C)n1CC1CCCO1 (centres undefined)	-	-	-	-	77
CC(C)OC(=O)CSc1nc(Cc2ccccc2)nc2ccccc12	-	-	-	-	75
Cc1cc(NC(=O)CSc2nc3ccccc3[nH]2)n(-c2ccccc2)n1	-	-	-	-	-
CO/N=C/c1ccc(N2CCCC2)c([N+](=O)[O-])c1	-	-	-	-	-
Cc1nn(CC(=O)NCCCN2CCCC2)c(=O)c2nn(-c3ccccc3)c(C)c12	-	-	-	-	.
CCOC(=O)c1ccc(NC(=O)c2c(Cl)cc(C)nc2C)cc1	-	-	-	-	.
O=C(COC(=O)c1ccccc1[N+](=O)[O-])Nc1cc(S(=O)(=O)N2CCOCC2)ccc1N1CCCC1	-	-	-	-	-
O=c1[nH][nH]c(-c2ccccc2O)c1C(C[N+](=O)[O-])c1ccc(Br)cc1 (centres undefined)	-	-	-	-	-
COc1ccc2[nH]c(C)c(CCN(Cc3cccs3)C(=S)Nc3ccccc3)c2c1	-	-	-	-	70

High-throughput results deposited in PubChem BioAssay by several laboratories.
